Reference: BindingDB's records for doi:10.1021/jm200590k (University of Eastern Finland, 2011)

Target: T1, NAD-dependent protein deacetylase sirtuin-2 (Homo sapiens, UniProt Q8IXJ6)
T1 sequence (Q8IXJ6 whole entry): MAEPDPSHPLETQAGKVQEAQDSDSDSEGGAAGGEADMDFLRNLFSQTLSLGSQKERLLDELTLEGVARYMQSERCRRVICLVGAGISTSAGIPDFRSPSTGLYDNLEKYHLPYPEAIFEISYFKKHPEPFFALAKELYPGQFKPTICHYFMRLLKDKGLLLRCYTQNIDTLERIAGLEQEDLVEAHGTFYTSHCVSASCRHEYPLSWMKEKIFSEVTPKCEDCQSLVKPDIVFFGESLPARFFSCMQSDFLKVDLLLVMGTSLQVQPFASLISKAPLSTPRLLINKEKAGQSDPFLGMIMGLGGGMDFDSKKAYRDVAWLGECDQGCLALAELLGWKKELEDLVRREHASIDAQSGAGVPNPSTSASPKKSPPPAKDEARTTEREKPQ
Assay: Inhibition of recombinant GST-tagged SIRT2 at 200 uM after 1 hr by Fluor de Lys-based fluorescence assay
How it was run: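 Single-point Fluor de Lys test at 200 μM: GST-SIRT1 (40 μM KI177 substrate) or GST-SIRT2 (138 μM KI179 substrate), 500 μM NAD+, BSA-supplemented buffer, 5 min rt preincubation, enzyme-started 1 h at 37 °C. Developer with 2 mM nicotinamide 45 min 37 °C; fluorescence ex 355/em 460 nm. Percent inhibition ± standard deviation.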

| Inhibition [%] | Compound |
| --- | --- |
| 2 | CC(=S)NCCCC[C@H](N)C(=O)N[C@@H](C)C(=O)O |
| 22.4 | CC(=S)NCCCC[C@H](NC(=O)[C@H](N)Cc1ccccc1)C(=O)N[C@@H](C)C(=O)O |
| 57.2 | CC(=S)NCCCC[C@H](NC(=O)OCc1ccccc1)C(=O)NC1CCCCC1 |
